Experimental data: ChEMBL document CHEMBL4680084, “New β-Lactam Derivatives Modulate Cell Adhesion and Signaling Mediated by RGD-Binding and Leukocyte Integrins” (J Med Chem, 2016)
Activity calls are given as the source filed them. The rule behind the calls is not given here.

Columns and labels:
[1] = target: T1, Integrin alpha-IIb/beta-3 (Homo sapiens, UniProt P05106+P08514); experiment: Inhibition of fibrinogen binding to alpha2bbeta3 isolated from human HEL cells incubated for 1 hr by […] competitive solid-phase binding assay
T1 sequence (P05106 27-788 limits assumed): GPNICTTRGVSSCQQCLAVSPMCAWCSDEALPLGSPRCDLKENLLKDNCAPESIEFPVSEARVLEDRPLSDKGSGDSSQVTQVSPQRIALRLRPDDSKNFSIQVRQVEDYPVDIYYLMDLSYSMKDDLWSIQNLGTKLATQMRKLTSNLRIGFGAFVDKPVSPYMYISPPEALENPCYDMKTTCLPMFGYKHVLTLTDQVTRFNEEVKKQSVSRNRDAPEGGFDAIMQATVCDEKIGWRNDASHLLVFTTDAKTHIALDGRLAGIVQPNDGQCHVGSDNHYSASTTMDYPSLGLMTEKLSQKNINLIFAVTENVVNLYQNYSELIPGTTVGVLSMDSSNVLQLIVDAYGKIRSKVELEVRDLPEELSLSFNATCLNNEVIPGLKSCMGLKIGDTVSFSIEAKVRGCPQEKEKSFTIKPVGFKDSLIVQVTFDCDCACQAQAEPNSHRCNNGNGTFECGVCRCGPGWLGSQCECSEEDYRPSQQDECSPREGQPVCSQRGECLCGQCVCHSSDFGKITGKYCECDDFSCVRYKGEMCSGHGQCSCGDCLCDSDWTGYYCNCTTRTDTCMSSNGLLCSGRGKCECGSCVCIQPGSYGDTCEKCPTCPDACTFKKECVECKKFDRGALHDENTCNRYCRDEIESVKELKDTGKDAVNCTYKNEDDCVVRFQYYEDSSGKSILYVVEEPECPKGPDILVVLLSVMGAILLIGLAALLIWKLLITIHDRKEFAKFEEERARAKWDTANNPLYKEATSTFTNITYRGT
T1 sequence (P08514 32-887 limits assumed): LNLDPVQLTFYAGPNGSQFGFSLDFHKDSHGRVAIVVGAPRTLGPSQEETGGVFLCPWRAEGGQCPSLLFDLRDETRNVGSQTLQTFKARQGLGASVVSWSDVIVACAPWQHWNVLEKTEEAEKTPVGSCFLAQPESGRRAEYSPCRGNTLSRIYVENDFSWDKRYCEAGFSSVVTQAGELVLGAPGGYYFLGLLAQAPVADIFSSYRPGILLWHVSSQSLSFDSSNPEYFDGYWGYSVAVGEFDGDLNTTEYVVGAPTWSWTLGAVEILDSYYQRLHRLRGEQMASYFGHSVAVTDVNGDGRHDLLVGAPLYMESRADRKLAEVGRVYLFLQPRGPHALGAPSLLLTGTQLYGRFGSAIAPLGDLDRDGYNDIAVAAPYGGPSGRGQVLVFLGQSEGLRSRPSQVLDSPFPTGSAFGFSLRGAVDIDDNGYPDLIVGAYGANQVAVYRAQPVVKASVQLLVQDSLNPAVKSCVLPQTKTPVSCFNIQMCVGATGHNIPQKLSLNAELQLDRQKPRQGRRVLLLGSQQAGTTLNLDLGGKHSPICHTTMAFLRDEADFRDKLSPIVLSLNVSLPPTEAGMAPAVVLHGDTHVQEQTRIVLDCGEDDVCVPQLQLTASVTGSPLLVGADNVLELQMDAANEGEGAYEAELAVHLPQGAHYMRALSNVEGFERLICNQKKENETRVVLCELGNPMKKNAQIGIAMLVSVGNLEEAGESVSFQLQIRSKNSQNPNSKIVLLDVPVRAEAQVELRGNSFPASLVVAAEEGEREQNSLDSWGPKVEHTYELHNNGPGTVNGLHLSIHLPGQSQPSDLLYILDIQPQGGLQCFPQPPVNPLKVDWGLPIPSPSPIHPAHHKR
T1 sequence (P08514 891-1039 limits assumed): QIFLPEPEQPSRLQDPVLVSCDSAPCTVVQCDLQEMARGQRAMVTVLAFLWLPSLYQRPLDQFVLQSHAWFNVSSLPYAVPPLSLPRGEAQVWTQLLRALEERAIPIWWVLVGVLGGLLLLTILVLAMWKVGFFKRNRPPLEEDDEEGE

Integrin alpha-V/beta-3 [2] = target: T2, Integrin alpha-V/beta-3 (Homo sapiens, UniProt P05106+P06756); experiment: Antagonist activity at alphaVbeta3 in human SK-MEL-24 cells assessed as reduction in cell adhesion to fibronectin pre-incubated for 30 mins before fibronectin and further incubated for 1 hr by nitrophenyl-N-acetyl-beta-D-glucosaminide substrate based chromogenic assay
How it was run: (§1)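 Compound or methanol vehicle pre-incubated with cells for 30 min at room temperature. Cells then plated on wells coated overnight at 4 °C with fibronectin 10 µg/mL (SK-MEL-24, K562, HT-29) or fibrinogen 10 µg/mL (MCF7, HEL). Seeding was 50,000 cells/well, or 100000 for HEL. Adhesion ran 1 h at room temperature. Wells washed with 1% BSA/PBS. Quadruplicate, at least three repeats.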
Target sequence in this assay (P05106 27-788 limits assumed): as the sequence (P05106 27-788 limits assumed) above
Target sequence in this assay (P06756 31-889 limits assumed): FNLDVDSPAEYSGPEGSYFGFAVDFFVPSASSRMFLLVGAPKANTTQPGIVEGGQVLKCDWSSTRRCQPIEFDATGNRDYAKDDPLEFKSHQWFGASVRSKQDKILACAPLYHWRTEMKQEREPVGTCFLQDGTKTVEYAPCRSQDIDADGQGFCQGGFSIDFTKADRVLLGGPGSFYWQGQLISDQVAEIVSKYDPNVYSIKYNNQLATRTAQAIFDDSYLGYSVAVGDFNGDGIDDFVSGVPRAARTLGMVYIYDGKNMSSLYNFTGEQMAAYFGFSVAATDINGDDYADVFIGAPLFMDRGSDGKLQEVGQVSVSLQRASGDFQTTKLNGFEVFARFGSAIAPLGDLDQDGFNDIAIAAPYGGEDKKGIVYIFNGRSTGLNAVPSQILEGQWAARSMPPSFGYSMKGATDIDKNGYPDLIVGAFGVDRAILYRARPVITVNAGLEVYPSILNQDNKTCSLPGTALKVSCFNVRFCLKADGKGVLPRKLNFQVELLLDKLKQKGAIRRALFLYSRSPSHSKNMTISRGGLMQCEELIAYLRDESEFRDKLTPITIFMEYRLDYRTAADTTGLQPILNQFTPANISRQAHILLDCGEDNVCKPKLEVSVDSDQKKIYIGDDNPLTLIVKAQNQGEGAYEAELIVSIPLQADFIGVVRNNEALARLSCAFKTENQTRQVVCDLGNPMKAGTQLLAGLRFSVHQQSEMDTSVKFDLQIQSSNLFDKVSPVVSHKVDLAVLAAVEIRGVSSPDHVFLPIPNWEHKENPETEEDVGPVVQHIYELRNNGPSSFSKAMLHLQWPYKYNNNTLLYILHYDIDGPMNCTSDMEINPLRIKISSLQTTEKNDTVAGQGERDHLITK
Target sequence in this assay (P06756 891-1048 limits assumed): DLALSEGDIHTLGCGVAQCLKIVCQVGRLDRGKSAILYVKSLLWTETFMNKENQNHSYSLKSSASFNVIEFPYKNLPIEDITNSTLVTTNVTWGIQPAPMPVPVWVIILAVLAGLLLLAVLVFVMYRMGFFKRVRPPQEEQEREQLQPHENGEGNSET

[3] = target: T1, Integrin alpha-IIb/beta-3; experiment: Antagonist activity at alpha2bbeta3 in human HEL cells assessed as reduction in cell adhesion to fibrinogen pre-incubated for 30 mins before fibrinogen and further incubated for 1 hr by nitrophenyl-N-acetyl-beta-D-glucosaminide substrate based chromogenic assay; how it was run: as §1
Integrin alpha-4/beta-1 [4] = target: T3, Integrin alpha-4/beta-1 (Homo sapiens, UniProt P05556+P13612); experiment: Antagonist activity at alpha4beta1 in human Jurkat E6.1 cells assessed as reduction in cell adhesion to VCAM1 pre-incubated for 30 mins before VCAM1 and further incubated for 30 mins by […]; format: cell-based
T3 sequence (P05556 whole entry): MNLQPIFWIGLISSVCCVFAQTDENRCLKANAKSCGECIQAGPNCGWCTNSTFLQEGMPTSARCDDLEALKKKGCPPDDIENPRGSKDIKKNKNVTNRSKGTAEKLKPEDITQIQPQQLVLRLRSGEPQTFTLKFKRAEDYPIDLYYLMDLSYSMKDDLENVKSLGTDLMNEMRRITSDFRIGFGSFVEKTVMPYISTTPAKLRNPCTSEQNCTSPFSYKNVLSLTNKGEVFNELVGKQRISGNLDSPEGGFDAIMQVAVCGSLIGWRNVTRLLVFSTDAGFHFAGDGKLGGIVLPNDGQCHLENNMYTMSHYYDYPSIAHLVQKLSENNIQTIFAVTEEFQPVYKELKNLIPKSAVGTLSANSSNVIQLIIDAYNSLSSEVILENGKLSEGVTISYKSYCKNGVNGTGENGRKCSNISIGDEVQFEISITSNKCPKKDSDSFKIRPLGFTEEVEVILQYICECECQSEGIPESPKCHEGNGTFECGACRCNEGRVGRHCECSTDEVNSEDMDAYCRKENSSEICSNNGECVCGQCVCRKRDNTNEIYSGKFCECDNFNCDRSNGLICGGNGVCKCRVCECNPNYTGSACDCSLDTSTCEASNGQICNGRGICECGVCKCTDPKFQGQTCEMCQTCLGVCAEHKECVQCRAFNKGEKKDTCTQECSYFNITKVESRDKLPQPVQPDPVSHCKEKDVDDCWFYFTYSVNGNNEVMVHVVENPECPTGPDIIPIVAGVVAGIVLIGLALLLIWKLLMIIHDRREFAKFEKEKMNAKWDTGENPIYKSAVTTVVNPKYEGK
T3 sequence (P13612 whole entry): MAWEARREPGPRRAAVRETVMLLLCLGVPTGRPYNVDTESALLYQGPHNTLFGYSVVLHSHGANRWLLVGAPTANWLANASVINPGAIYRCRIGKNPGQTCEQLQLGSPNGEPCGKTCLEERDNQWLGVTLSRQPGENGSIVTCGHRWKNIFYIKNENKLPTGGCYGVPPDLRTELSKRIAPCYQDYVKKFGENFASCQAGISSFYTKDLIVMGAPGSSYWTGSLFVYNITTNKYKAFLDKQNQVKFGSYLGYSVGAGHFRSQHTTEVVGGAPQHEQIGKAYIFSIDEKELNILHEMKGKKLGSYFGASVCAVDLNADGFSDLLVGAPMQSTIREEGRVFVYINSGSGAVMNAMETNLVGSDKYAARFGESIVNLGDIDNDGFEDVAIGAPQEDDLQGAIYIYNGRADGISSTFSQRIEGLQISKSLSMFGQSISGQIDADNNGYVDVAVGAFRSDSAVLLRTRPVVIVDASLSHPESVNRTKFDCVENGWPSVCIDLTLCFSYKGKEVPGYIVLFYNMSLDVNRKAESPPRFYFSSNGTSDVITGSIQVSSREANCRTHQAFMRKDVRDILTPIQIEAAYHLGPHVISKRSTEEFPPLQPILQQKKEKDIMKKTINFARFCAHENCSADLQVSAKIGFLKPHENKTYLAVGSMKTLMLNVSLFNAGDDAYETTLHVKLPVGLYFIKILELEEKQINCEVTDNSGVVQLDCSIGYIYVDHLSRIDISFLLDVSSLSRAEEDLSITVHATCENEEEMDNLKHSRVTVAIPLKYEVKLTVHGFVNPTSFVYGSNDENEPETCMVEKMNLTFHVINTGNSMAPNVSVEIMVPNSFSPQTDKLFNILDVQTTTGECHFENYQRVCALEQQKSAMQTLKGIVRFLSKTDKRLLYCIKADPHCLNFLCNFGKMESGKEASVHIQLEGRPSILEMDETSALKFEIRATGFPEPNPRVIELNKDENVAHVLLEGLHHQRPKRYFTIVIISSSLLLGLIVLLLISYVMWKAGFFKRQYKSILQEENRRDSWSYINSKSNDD

Integrin alpha-4/beta-1 [5] = target: T3, Integrin alpha-4/beta-1; experiment: Inhibition of fibronectin binding to […] isolated from human Jurkat E6.1 cells incubated for 1 hr by scintillation-proximity assay based competitive solid-phase binding assay; format: tissue-based
Integrin alpha-5/beta-1 [6] = target: T4, Integrin alpha-5/beta-1 (Homo sapiens, UniProt P05556+P08648); experiment: Agonist activity at alpha5beta1 in human K562 cells assessed as increase in cell adhesion to fibronectin pre-incubated for 30 mins and further incubated for 1 hr by nitrophenyl-N-acetyl-beta-D-glucosaminide substrate based chromogenic assay; conditions: filed as agonist, time 90.0 min
How it was run: as §1, with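 “BSA/PBS. Adherent cells read by hexosaminidase substrate, absorbance 405 nm.” for “BSA/PBS.”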

Integrin alpha-5/beta-1 [7] = target: T4, Integrin alpha-5/beta-1; experiment: Agonist activity at alpha5beta1 in human K562 cells assessed as increase in cell adhesion to fibronectin at 10 ug/ml […] and further incubated for 1 hr in presence of neutralizing antibody against the alpha5 integrin subunit by nitrophenyl-N-acetyl-beta-D-glucosaminide substrate based chromogenic assay; conditions: dose 10.0 µg/ml, time 90.0 min
Integrin alpha-V/beta-3 [8] = target: T2, Integrin alpha-V/beta-3; experiment: Agonist activity at human alphaVbeta3 expressed in HEK293 cells assessed as reduction in fibronectin-induced ERK1/2 phosphorylation at 1 to 100 nM by Western blot analysis; format: cell-based; conditions: filed as agonist, dose 1-100 nM
[9] = target: Integrin alpha-L/beta-2 (LFA-1) (Homo sapiens) (UniProt P20701+P05107); experiment: Antagonist activity at alphaLbeta2 in human Jurkat E6.1 cells assessed as reduction in ICAM-1-induced ERK1/2 phosphorylation by Western blot analysis; format: cell-based; conditions: filed as antagonist
[10] = target: Integrin alpha-L/beta-2 (Homo sapiens); experiment: Binding affinity to human alphaLbeta2 incubated for 1 hr by scintillation-proximity assay based competitive solid-phase binding assay
Integrin alpha-V/beta-3 [11] = target: T2, Integrin alpha-V/beta-3; experiment: Agonist activity at alphaVbeta3 in human SK-MEL-24 cells assessed as increase in cell adhesion to fibronectin pre-incubated for 30 mins before fibronectin and further incubated for 1 hr by nitrophenyl-N-acetyl-beta-D-glucosaminide substrate based chromogenic assay
How it was run: as §1, with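 “BSA/PBS. Adherent cells read by hexosaminidase substrate, absorbance 405 nm.” for “BSA/PBS.”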
Target sequence in this assay (P05106 27-788 limits assumed): as the sequence (P05106 27-788 limits assumed) above
Target sequence in this assay (P06756 31-889 limits assumed): as the sequence (P06756 31-889 limits assumed) above
Target sequence in this assay (P06756 891-1048 limits assumed): as the sequence (P06756 891-1048 limits assumed) above

Integrin alpha-4/beta-1 [12] = target: T3, Integrin alpha-4/beta-1; experiment: Agonist activity at alpha4beta1 in human Jurkat E6.1 cells assessed as increase in cell adhesion to VCAM1 pre-incubated for 30 mins before VCAM1 and further incubated for 30 mins by […]; format: cell-based
How it was run: (§2)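 Jurkat E6.1 cells labelled with CellTracker green CMFDA (12.5 µM, 30 min, 37 °C), washed, then pre-incubated 30 min at 37 °C with compound or methanol. Plated at 500,000/well on VCAM-1 (α4β1) or ICAM-1 (αLβ2) coated wells (5 µg/mL) for 30 min at 37 °C. Cells lysed in 0.5% Triton X-100; fluorescence read Ex485/Em535. Quadruplicate, at least three repeats.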

[13] = target: Integrin alpha-L/beta-2 (LFA-1) (Homo sapiens, UniProt P05107+P20701); experiment: Agonist activity at alphaLbeta2 in human Jurkat E6.1 cells assessed as increase in cell adhesion to ICAM1 pre-incubated for 30 mins before ICAM1 and further incubated for 30 mins by […]; format: cell-based; how it was run: as §2
Integrin alpha-4/beta-1 [14] = target: T3, Integrin alpha-4/beta-1; experiment: Agonist activity at alpha4beta1 in human Jurkat E6.1 cells assessed as increase in cell adhesion to VCAM1 at 10 ug/ml pre-incubated for 30 mins and further incubated for 30 mins in presence of neutralizing antibody against the alpha4 integrin subunit by nitrophenyl-N-acetyl-beta-D-glucosaminide substrate based chromogenic assay; conditions: dose 10.0 µg/ml, time 60.0 min
How it was run: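 Agonist-coated wells (10 µg/mL in methanol). Cells pre-treated 10 min before plating with neutralizing anti-α5, anti-αv or anti-α4 antibody (10 µg/mL), or pre-incubated with c(-RGDfV) (1 µM). K562 plated at 50,000/well and Jurkat E6.1 at 500,000/well. Adhesion quantified as in the standard assay.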

`Nc1ccc(CNC(=O)N2C(=O)CC2CC(=O)O)cc1.O=C(O)C(F)(F)F` (stereo not drawn) showed an IC50 [1] of over 1 µM, an IC50 (Integrin alpha-V/beta-3 [2]) of 0.0717 µM and an IC50 [3] of over 5 µM. The IC50 (Integrin alpha-4/beta-1 [4]) was 0.574 µM, the IC50 (Integrin alpha-4/beta-1 [5]) was 0.498 µM and the Activity (Integrin alpha-5/beta-1 [6]) was “Dose-dependent effect”. For the same molecule, the Activity (Integrin alpha-5/beta-1 [7]) was “inactive”, the Activity (Integrin alpha-V/beta-3 [8]) was “Active” and the Activity [9] was “Dose-dependent effect”. The IC50 [10] was 0.0067 µM.
In the case of `NCc1ccc(NC(=O)N2C(=O)CC2CC(=O)NCCC(=O)O)cc1.O=C(O)C(F)(F)F` (stereo not drawn), the IC50 [1] is reported as over 1 µM, the EC50 (Integrin alpha-V/beta-3 [11]) is reported as over 5 µM and the IC50 (Integrin alpha-V/beta-3 [2]) is reported as over 5 µM. The EC50 (Integrin alpha-4/beta-1 [12]) was over 5 µM, the IC50 [3] was 1.56 µM and the IC50 (Integrin alpha-4/beta-1 [4]) was over 5 µM. The EC50 [13] was over 5 µM, the Activity (Integrin alpha-5/beta-1 [6]) was “Dose-dependent effect” and the Activity (Integrin alpha-4/beta-1 [14]) was “inactive”.
`Cc1ccccc1NC(=O)N1C(=O)CC1CC(=O)NCC(=O)O` (stereo not drawn) gave an EC50 (Integrin alpha-V/beta-3 [11]) of over 5 µM, an IC50 (Integrin alpha-V/beta-3 [2]) of over 5 µM and an EC50 (Integrin alpha-4/beta-1 [12]) of over 5 µM. The IC50 [3] was over 5 µM, the IC50 (Integrin alpha-4/beta-1 [4]) was over 5 µM and the EC50 [13] was over 5 µM. For the same molecule, the IC50 (Integrin alpha-4/beta-1 [5]) was over 1 µM, the Activity (Integrin alpha-5/beta-1 [6]) was “Dose-dependent effect” and the Activity (Integrin alpha-4/beta-1 [14]) was “inactive”.
